Results gathered from unrelated publications.

| Compound | target or system | assay | system | setting | quantity | value |
| --- | --- | --- | --- | --- | --- | --- |
| CC(C)=CCC/C(C)=C/COc1cc(O)cc(O)c1C(=O)c1ccccc1 |  | DPPH scavenging, absorbance |  | 30 min | IC50 | 2330 µM |
| O=C(Nc1ccc(O)cc1)c1ccccc1O | Chikungunya virus | viral replication, luciferase | BHK-21 | 16 h | IC50 | > 100 µM |
| C[C@H]1COc2c(N3CCN(C)CC3)c(F)cc3c(=O)c(C(=O)O)cn1c23 | Haemophilus influenzae | microbial growth |  |  | MIC | > 4 µg/mL |
| O=C(Nc1ncc([N+](=O)[O-])s1)c1ccccc1O | Chikungunya virus | viral replication, luciferase | BHK-21 | 16 h | IC50 | 13.1 µM |
| O=c1c(O[C@@H]2O[C@H](CO)[C@H](O)[C@H](O)[C@H]2O)c(-c2ccc(O)c(O)c2)oc2cc(O)cc(O)c12 |  | DPPH scavenging, absorbance |  | 30 min | IC50 | 142 µM |
| COc1c2ccoc2cc2oc(=O)ccc12 | HEp-2 | cell growth or viability, WST-1 |  | 48 h | IC50 | 23.4 µM |
| COc1ccc(O)c(C(C)(C)C)c1 |  | DPPH scavenging, absorbance |  |  | IC50 | 10.1 µg/mL |
| Cc1c2ccncc2c(C)c2c1[nH]c1ccccc12 | THP-1 | TNF-α release, inhibitor, ELISA |  | 17 h, LPS-stimulated | IC50 | 0.44 µM |
| O=c1[nH]cnc2c1nnn2-c1cccc(Cl)c1 | Chikungunya virus | viral replication, luciferase | BHK-21 | 16 h | IC50 | > 100 µM |
| O=C(O)c1cn(C2CC2)c2cc(N3CCNCC3)c(F)cc2c1=O | Haemophilus influenzae | microbial growth |  |  | MIC | > 4 µg/mL |
| COc1c2c(cc3c1OCO3)[C@]13C=C[C@H](OC)C[C@@H]1[N@](C2)C[C@H]3OC(=O)c1ccc2ccccc2c1 | SAOS-2 | cell growth or viability, WST-1 |  |  | IC50 | > 10 µM |
| CCCCCCCCCOc1ccc2[nH]cc(CCN)c2c1 | FaDu | cell growth or viability |  | 72 h | IC50 | 7.3 µM |
